kcat/Km, Km and kcat data for six molecules are collected here from ChEMBL document CHEMBL1687761.

Data set [1] concerns Escherichia coli. Kind of data set: Ratio of Kcat to Km for Escherichia coli XL1-Blue IMP-1 W64A mutant beta-lactamase by spectrophotometer.
For data set [2], the system named is Escherichia coli. Kind of data set: Ratio of Kcat to Km for Escherichia coli XL1-Blue VIM-2 A64W mutant beta-lactamase by spectrophotometer. In short, it runs like this:
(§1)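 Mutant enzyme expressed in E. coli BL21(DE3) in autoinducing ZYP-5052 medium. Purified by anion exchange at pH 7.2, then high-resolution anion exchange at pH 9.2, plus gel filtration in 50 mM HEPES-50 μM ZnSO4 pH 7.5 where needed. Identity confirmed by tryptic peptide mass fingerprint. Steady-state kinetics on β-lactam substrates were run under the conditions used for wild-type VIM-2.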

The subject of data set [3] is Escherichia coli. As to the kind of experiment: Ratio of Kcat to Km for Escherichia coli XL1-Blue wild-type IMP-1 beta-lactamase by spectrophotometer.
Data set [4] has as its system Escherichia coli. As to the kind of experiment: Activity of Escherichia coli XL1-Blue IMP-1 W64A mutant beta-lactamase by spectrophotometer.
The test system of data set [5] is Escherichia coli. Kind of data set: Activity of Escherichia coli XL1-Blue wild-type IMP-1 beta-lactamase by spectrophotometer.
For data set [6], the system named is Escherichia coli. As to the kind of experiment: Activity of Escherichia coli XL1-Blue VIM-2 A64W mutant beta-lactamase by spectrophotometer. In short, it runs like this: as §1
The subject of data set [7] is CC(=O)OCC1=C(C(=O)O)N2C(=O)[C@@H](NC(=O)Cc3cccs3)[C@H]2SC1. As to the kind of experiment: (§2) Ratio of Kcat to Km for Escherichia coli BL21(DE3) wild-type VIM-2 beta-lactamase by spectrophotometer.
For data set [8], the system named is CO/N=C(\C(=O)N[C@@H]1C(=O)N2C(C(=O)O)=C(COC(C)=O)CS[C@H]12)c1csc(N)n1. The data set is described as §2.
Data set [9] has as its system CO/N=C(\C(=O)N[C@@H]1C(=O)N2C(C(=O)[O-])=C(C[N+]3(C)CCCC3)CS[C@H]12)c1csc(N)n1. The data set is described as §2.
The subject of data set [10] is C[C@@H](O)[C@H]1C(=O)N2C(C(=O)O)=C(SCCNC=N)C[C@H]12. The description is as §2.
The test system of data set [11] is CC(C)(O/N=C(\C(=O)N[C@@H]1C(=O)N2C(C(=O)[O-])=C(C[n+]3ccccc3)CS[C@H]12)c1csc(N)n1)C(=O)O. As to the kind of experiment: (§3) Activity of Escherichia coli BL21(DE3) wild-type VIM-2 beta-lactamase by spectrophotometer.
The subject of data set [12] is CO/N=C(\C(=O)N[C@@H]1C(=O)N2C(C(=O)O)=C(COC(C)=O)CS[C@H]12)c1csc(N)n1. The data set is described as §3.
The test system of data set [13] is CO/N=C(\C(=O)N[C@@H]1C(=O)N2C(C(=O)[O-])=C(C[N+]3(C)CCCC3)CS[C@H]12)c1csc(N)n1. Described as §3.
The subject of data set [14] is C[C@@H](O)[C@H]1C(=O)N2C(C(=O)O)=C(SCCNC=N)C[C@H]12. Described as §3.
The subject of data set [15] is C[C@@H](O)[C@H]1C(=O)N2C(C(=O)O)=C(S[C@@H]3CN[C@H](C(=O)N(C)C)C3)[C@H](C)[C@H]12. The data set is described as §3.
The test system of data set [16] is CC(=O)OCC1=C(C(=O)O)N2C(=O)[C@@H](NC(=O)Cc3cccs3)[C@H]2SC1. As to the kind of experiment: (§4) Ratio of Kcat to Km for Escherichia coli XL1-Blue wild-type VIM-2 beta-lactamase by spectrophotometer.
Data set [17] deals with CO/N=C(\C(=O)N[C@@H]1C(=O)N2C(C(=O)O)=C(COC(C)=O)CS[C@H]12)c1csc(N)n1. The description is as §4.
The test system of data set [18] is CO/N=C(\C(=O)N[C@@H]1C(=O)N2C(C(=O)[O-])=C(C[N+]3(C)CCCC3)CS[C@H]12)c1csc(N)n1. The description is as §4.
Data set [19] concerns CO[C@@]1(NC(=O)Cc2cccs2)C(=O)N2C(C(=O)O)=C(COC(N)=O)CS[C@@H]21. The description is as §4.
Data set [20] relates to C[C@@H](O)[C@H]1C(=O)N2C(C(=O)O)=C(SCCNC=N)C[C@H]12. The description is as §4.
Data set [21] deals with O=C(Cc1cccs1)N[C@@H]1C(=O)N2C(C(=O)O)=C(/C=C/c3ccc([N+](=O)[O-])cc3[N+](=O)[O-])CS[C@H]12. Described as §4.
The subject of data set [22] is CC(C)(O/N=C(\C(=O)N[C@@H]1C(=O)N2C(C(=O)[O-])=C(C[n+]3ccccc3)CS[C@H]12)c1csc(N)n1)C(=O)O. As to the kind of experiment: (§5) Activity of Escherichia coli XL1-Blue wild-type VIM-2 beta-lactamase by spectrophotometer.
In data set [23] the test system is CO/N=C(\C(=O)N[C@@H]1C(=O)N2C(C(=O)O)=C(COC(C)=O)CS[C@H]12)c1csc(N)n1. The description is as §5.
The subject of data set [24] is CO/N=C(\C(=O)N[C@@H]1C(=O)N2C(C(=O)[O-])=C(C[N+]3(C)CCCC3)CS[C@H]12)c1csc(N)n1. Described as §5.
For data set [25], the system named is C[C@@H](O)[C@H]1C(=O)N2C(C(=O)O)=C(SCCNC=N)C[C@H]12. The description is as §5.
Data set [26] relates to C[C@@H](O)[C@H]1C(=O)N2C(C(=O)O)=C(S[C@@H]3CN[C@H](C(=O)N(C)C)C3)[C@H](C)[C@H]12. The data set is described as §5.
Data set [27] concerns CO/N=C(\C(=O)N[C@@H]1C(=O)N2C(C(=O)[O-])=C(C[N+]3(C)CCCC3)CS[C@H]12)c1csc(N)n1. As to the kind of experiment: (§6) Ratio of Kcat to Km for Escherichia coli BL21(DE3) VIM-2 W87F mutant beta-lactamase by spectrophotometer.
Data set [28] deals with C[C@@H](O)[C@H]1C(=O)N2C(C(=O)O)=C(SCCNC=N)C[C@H]12. The description is as §6.
The subject of data set [29] is CO/N=C(\C(=O)N[C@@H]1C(=O)N2C(C(=O)[O-])=C(C[N+]3(C)CCCC3)CS[C@H]12)c1csc(N)n1. As to the kind of experiment: (§7) Activity of Escherichia coli BL21(DE3) VIM-2 W87F mutant beta-lactamase by spectrophotometer.
Data set [30] deals with C[C@@H](O)[C@H]1C(=O)N2C(C(=O)O)=C(SCCNC=N)C[C@H]12. The data set is described as §7.

For orientation: kcat/Km means the turnover number divided by the Michaelis constant. The term Km denotes the concentration of substrate that gives half-maximal velocity. Broadly, the kcat is the maximal rate divided by the concentration of active sites.

For `CO/N=C(\C(=O)N[C@@H]1C(=O)N2C(C(=O)O)=C(COC(C)=O)CS[C@H]12)c1csc(N)n1`, the kcat/Km in data set [1] is 1.5e+06 M⁻¹ s⁻¹; in [2], 3.7e+06 M⁻¹ s⁻¹; in data set [3] it was 4.8e+06 M⁻¹ s⁻¹. Further, the Km in [4] was 61 µM; in data set [5], 2.8 µM; in data set [6] it was 7 µM. Also, the figures for the kcat in data set [4], in [5] and in data set [6] were 98 s⁻¹, 13.4 s⁻¹ and 26 s⁻¹, respectively.
For the molecule “Metallo-beta-lactamase (Escherichia coli) (from UniProt Q5U7L7)”, the kcat/Km in data set [7] was found to be 1.2e+07 M⁻¹ s⁻¹; in data set [8] it was 5.8e+06 M⁻¹ s⁻¹; in data set [9] it was 100000 M⁻¹ s⁻¹; in data set [10] it was 3.8e+06 M⁻¹ s⁻¹; in data set [16], 1.2e+07 M⁻¹ s⁻¹; in data set [17], 5.8e+06 M⁻¹ s⁻¹. Also, the kcat/Km in data set [18] is 100000 M⁻¹ s⁻¹; in [19] it was 1.2e+06 M⁻¹ s⁻¹; in data set [20] it was 3.8e+06 M⁻¹ s⁻¹; in data set [21], 4.3e+07 M⁻¹ s⁻¹. Further, the Km in data set [11] was 72 µM; in [12] it was 12 µM; in data set [13] it was above 400 µM; in data set [14], 9 µM; in data set [15], 2 µM; in data set [22], 72 µM. In addition, the Michaelis-Menten constant (Km) in data set [23] is 12 µM; in [24], above 400 µM; in data set [25], 9 µM; in [26] it was 2 µM. For the same molecule, the kcat in data set [12] was 70 s⁻¹; in data set [13], above 40 s⁻¹; in data set [14], 34 s⁻¹; in data set [15] it was 5 s⁻¹; in data set [23] it was 70 s⁻¹; in [24] it was above 40 s⁻¹. For the same molecule, the kcat turned out to be 34 s⁻¹ in data set [25] and 5 s⁻¹ in data set [26].
For `CC(C)(O/N=C(\C(=O)N[C@@H]1C(=O)N2C(C(=O)[O-])=C(C[n+]3ccccc3)CS[C@H]12)c1csc(N)n1)C(=O)O`, the kcat/Km in [2] turned out to be 18000 M⁻¹ s⁻¹; in data set [3] it was 180000 M⁻¹ s⁻¹. Moreover, the Km was 44 µM in data set [5] and 40 µM in data set [6]. The catalytic constant (kcat) in [5] was found to be 8 s⁻¹; in [6], 0.7 s⁻¹.
Consider “Metallo-beta-lactamase (Escherichia coli) (from UniProt Q5U7L7) W87F”, for which the kcat/Km in data set [27] came out at 48000 M⁻¹ s⁻¹; in data set [28], 3.7e+06 M⁻¹ s⁻¹. Moreover, the Km in [29] is above 450 µM; in [30], 6 µM. For the same molecule, the kcat was above 20 s⁻¹ in data set [29] and 22 s⁻¹ in data set [30].
With `CO[C@@]1(NC(=O)Cc2cccs2)C(=O)N2C(C(=O)O)=C(COC(N)=O)CS[C@@H]21`, the kcat/Km in data set [1] turned out to be 900000 M⁻¹ s⁻¹; in [3], 3e+06 M⁻¹ s⁻¹. The Km in [4] came to 45 µM; in [5] it was 3 µM. Further, the catalytic constant (kcat) in data set [4] amounted to 40 s⁻¹; in [5], 9 s⁻¹.
As to `CO/N=C(\C(=O)N[C@@H]1C(=O)N2C(C(=O)[O-])=C(C[N+]3(C)CCCC3)CS[C@H]12)c1csc(N)n1`, the kcat/Km in data set [2] came out at 120000 M⁻¹ s⁻¹; in data set [3], 660000 M⁻¹ s⁻¹. The Km is 11 µM in [5] and above 400 µM in data set [6]. The values for the kcat in [5] and in data set [6] were 7 s⁻¹ and above 50 s⁻¹, respectively.
